Source: ChEMBL document CHEMBL1649278, “Characterization of a new metallo-beta-lactamase gene, bla(NDM-1), and a novel erythromycin esterase gene carried on a unique genetic structure in Klebsiella pneumoniae sequence type 14 from India” (2009)
Values after ≈ are worked out from the molar mass of the structure shown.

What was measured:
[1] = system: Klebsiella pneumoniae; experiment: Antibacterial activity against Klebsiella pneumoniae 05-560 by Etest method; format: functional
[2] = system: Escherichia coli; experiment: Antibacterial activity against Escherichia coli TOP10 by Etest method; format: functional
[3] = system: Escherichia coli; experiment: Antibacterial activity against Escherichia coli TOP10 harboring beta-lactamase NDM-1 by Etest method; format: functional
Summary of the method: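 Fragments from BamHI, EcoRI or HindIII digests of K. pneumoniae 05-506 DNA were cloned into vector pK18 and electroporated into E. coli TOP10. Transformants were selected on LB agar with X-gal (30 μg/ml), ceftazidime (6 μg/ml) and kanamycin (25 μg/ml). Susceptibility read by Etest.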

[4] = system: Escherichia coli; experiment: Antibacterial activity against Escherichia coli J53 by Etest method; format: functional
[5] = system: Escherichia coli; experiment: Antibacterial activity against Escherichia coli J53 harboring beta-lactamase NDM-1 by Etest method; format: functional
Summary of the method: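 Transconjugant of E. coli J53 recipient, mated with donor on blood agar without selection for 18 h. Selected on MacConkey agar with sodium azide (100 μg/ml) plus ceftazidime (8 μg/ml). Transfer confirmed by indole test and PCR for the MBL gene. Susceptibility read by Etest.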

[6] = system: Escherichia coli; experiment: Antibacterial activity against Escherichia coli NF-NDM-1 by Etest method; format: functional
[7] = system: Klebsiella pneumoniae; experiment: Activity of Klebsiella pneumoniae 05-560 beta-lactamase IMP1 by spectrophotometry
[8] = system: Klebsiella pneumoniae; experiment: Ratio of Kcat to Km for Klebsiella pneumoniae 05-560 beta-lactamase IMP1
[9] = system: CC(=O)OCC1=C(C(=O)O)N2C(=O)[C@@H](NC(=O)Cc3cccs3)[C@H]2SC1; experiment: (§1) Activity of Klebsiella pneumoniae 05-560 beta-lactamase VIM2 by spectrophotometry
[10] = system: CC(C)(O/N=C(\C(=O)N[C@@H]1C(=O)N2C(C(=O)[O-])=C(C[n+]3ccccc3)CS[C@H]12)c1csc(N)n1)C(=O)O; experiment: as §1
[11] = system: CC1(C)S[C@@H]2[C@H](NC(=O)Cc3ccccc3)C(=O)N2[C@H]1C(=O)O; experiment: as §1
[12] = system: CCN1CCN(C(=O)N[C@@H](C(=O)N[C@@H]2C(=O)N3[C@@H]2SC(C)(C)[C@@H]3C(=O)O)c2ccccc2)C(=O)C1=O; experiment: as §1
[13] = system: CO/N=C(\C(=O)N[C@@H]1C(=O)N2C(C(=O)O)=C(COC(C)=O)CS[C@H]12)c1csc(N)n1; experiment: as §1
[14] = system: CO[C@@]1(NC(=O)Cc2cccs2)C(=O)N2C(C(=O)O)=C(COC(N)=O)CS[C@@H]21; experiment: as §1
[15] = system: CC(=O)OCC1=C(C(=O)O)N2C(=O)[C@@H](NC(=O)Cc3cccs3)[C@H]2SC1; experiment: (§2) Ratio of Kcat to Km for Klebsiella pneumoniae 05-560 beta-lactamase VIM2
[16] = system: CC(C)(O/N=C(\C(=O)N[C@@H]1C(=O)N2C(C(=O)[O-])=C(C[n+]3ccccc3)CS[C@H]12)c1csc(N)n1)C(=O)O; experiment: as §2
[17] = system: CC1(C)S[C@@H]2[C@H](NC(=O)Cc3ccccc3)C(=O)N2[C@H]1C(=O)O; experiment: as §2
[18] = system: CCN1CCN(C(=O)N[C@@H](C(=O)N[C@@H]2C(=O)N3[C@@H]2SC(C)(C)[C@@H]3C(=O)O)c2ccccc2)C(=O)C1=O; experiment: as §2
[19] = system: CO/N=C(\C(=O)N[C@@H]1C(=O)N2C(C(=O)O)=C(COC(C)=O)CS[C@H]12)c1csc(N)n1; experiment: as §2
[20] = substrate: CC(=O)OCC1=C(C(=O)O)N2C(=O)[C@@H](NC(=O)Cc3cccs3)[C@H]2SC1; experiment: (§3) Activity of Klebsiella pneumoniae 05-560 beta-lactamase NDM-1 by spectrophotometry
Summary of the method: (§4)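 NDM-1 was expressed as a His-trx fusion. The cleared lysate (12,000 rpm, 30 min, 4°C) was bound to Ni-NTA agarose and eluted with 300 mM imidazole. The tag was cut off with TEV protease, and the protein was finished by GS320 gel filtration.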

[21] = substrate: CC(C)(O/N=C(\C(=O)N[C@@H]1C(=O)N2C(C(=O)[O-])=C(C[n+]3ccccc3)CS[C@H]12)c1csc(N)n1)C(=O)O; experiment: as §3; summary of the method: as §4
[22] = substrate: CC1(C)S[C@@H]2[C@H](NC(=O)Cc3ccccc3)C(=O)N2[C@H]1C(=O)O; experiment: as §3; summary of the method: as §4
[23] = substrate: CC1(C)S[C@@H]2[C@H](NC(=O)[C@H](N)c3ccccc3)C(=O)N2[C@H]1C(=O)O; experiment: as §3; summary of the method: as §4
[24] = substrate: CCN1CCN(C(=O)N[C@@H](C(=O)N[C@@H]2C(=O)N3[C@@H]2SC(C)(C)[C@@H]3C(=O)O)c2ccccc2)C(=O)C1=O; experiment: as §3; summary of the method: as §4
[25] = substrate: CO/N=C(\C(=O)N[C@@H]1C(=O)N2C(C(=O)O)=C(COC(C)=O)CS[C@H]12)c1csc(N)n1; experiment: as §3; summary of the method: as §4
[26] = substrate: CO/N=C(\C(=O)N[C@@H]1C(=O)N2C(C(=O)[O-])=C(C[N+]3(C)CCCC3)CS[C@H]12)c1csc(N)n1; experiment: as §3; summary of the method: as §4
[27] = substrate: CO[C@@]1(NC(=O)Cc2cccs2)C(=O)N2C(C(=O)O)=C(COC(N)=O)CS[C@@H]21; experiment: as §3; summary of the method: as §4
[28] = substrate: C[C@@H](O)[C@H]1C(=O)N2C(C(=O)O)=C(SCCNC=N)C[C@H]12; experiment: as §3; summary of the method: as §4
[29] = substrate: CC(=O)OCC1=C(C(=O)O)N2C(=O)[C@@H](NC(=O)Cc3cccs3)[C@H]2SC1; experiment: (§5) Ratio of Kcat to Km for Klebsiella pneumoniae 05-560 beta-lactamase NDM-1; summary of the method: as §4
[30] = substrate: CC(C)(O/N=C(\C(=O)N[C@@H]1C(=O)N2C(C(=O)[O-])=C(C[n+]3ccccc3)CS[C@H]12)c1csc(N)n1)C(=O)O; experiment: as §5; summary of the method: as §4
[31] = substrate: CC1(C)S[C@@H]2[C@H](NC(=O)Cc3ccccc3)C(=O)N2[C@H]1C(=O)O; experiment: as §5; summary of the method: as §4
[32] = substrate: CC1(C)S[C@@H]2[C@H](NC(=O)[C@H](N)c3ccccc3)C(=O)N2[C@H]1C(=O)O; experiment: as §5; summary of the method: as §4
[33] = substrate: CCN1CCN(C(=O)N[C@@H](C(=O)N[C@@H]2C(=O)N3[C@@H]2SC(C)(C)[C@@H]3C(=O)O)c2ccccc2)C(=O)C1=O; experiment: as §5; summary of the method: as §4
[34] = substrate: CO/N=C(\C(=O)N[C@@H]1C(=O)N2C(C(=O)O)=C(COC(C)=O)CS[C@H]12)c1csc(N)n1; experiment: as §5; summary of the method: as §4
[35] = substrate: CO/N=C(\C(=O)N[C@@H]1C(=O)N2C(C(=O)[O-])=C(C[N+]3(C)CCCC3)CS[C@H]12)c1csc(N)n1; experiment: as §5; summary of the method: as §4
[36] = substrate: CO[C@@]1(NC(=O)Cc2cccs2)C(=O)N2C(C(=O)O)=C(COC(N)=O)CS[C@@H]21; experiment: as §5; summary of the method: as §4
[37] = substrate: C[C@@H](O)[C@H]1C(=O)N2C(C(=O)O)=C(SCCNC=N)C[C@H]12; experiment: as §5; summary of the method: as §4

CO/N=C(\C(=O)N[C@@H]1C(=O)N2C(C(=O)O)=C(COC(N)=O)CS[C@H]12)c1ccco1 [CEFUROXIME]
MIC [1]: > 256 µg/mL
MIC [2]: 8 µg/mL (≈ 18.9 µM)
MIC [3]: > 256 µg/mL
MIC [4]: 8 µg/mL (≈ 18.9 µM)
MIC [5]: > 256 µg/mL
MIC [6]: > 256 µg/mL

CC(=O)OCC1=C(C(=O)O)N2C(=O)[C@@H](NC(=O)Cc3cccs3)[C@H]2SC1 [CEPHALOTHIN]
MIC [1]: > 256 µg/mL
MIC [2]: 8 µg/mL (≈ 20.2 µM)
MIC [3]: > 256 µg/mL
MIC [4]: 4 µg/mL (≈ 10.1 µM)
MIC [5]: > 256 µg/mL
MIC [6]: > 256 µg/mL
Km [7]: 21 µM
kcat [7]: 48 s⁻¹
kcat/Km [8]: 2.4e+06 M⁻¹ s⁻¹

O=C(O)c1cn(C2CC2)c2cc(N3CCNCC3)c(F)cc2c1=O [CIPROFLOXACIN]
MIC [1]: > 256 µg/mL
MIC [4]: 0.032 µg/mL (≈ 0.0966 µM)
MIC [5]: 0.047 µg/mL (≈ 0.142 µM)

C[C@@H](O)[C@H]1C(=O)N2C(C(=O)O)=C(SCCNC=N)C[C@H]12 [IMIPENEM ANHYDROUS]
MIC [1]: > 256 µg/mL
MIC [2]: 0.094 µg/mL (≈ 0.314 µM)
MIC [3]: 12 µg/mL (≈ 40.1 µM)
MIC [5]: 16 µg/mL (≈ 53.4 µM)
MIC [6]: > 32 µg/mL
Km [7]: 39 µM
kcat [7]: 46 s⁻¹
kcat/Km [8]: 1.2e+06 M⁻¹ s⁻¹

C[C@@H](O)[C@H]1C(=O)N2C(C(=O)O)=C(S[C@@H]3CN[C@H](C(=O)N(C)C)C3)[C@H](C)[C@H]12 [MEROPENEM]
MIC [1]: > 256 µg/mL
MIC [2]: 0.064 µg/mL (≈ 0.167 µM)
MIC [3]: 12 µg/mL (≈ 31.3 µM)
MIC [4]: 0.064 µg/mL (≈ 0.167 µM)
MIC [5]: > 32 µg/mL
MIC [6]: > 32 µg/mL

CCN1CCN(C(=O)N[C@@H](C(=O)N[C@@H]2C(=O)N3[C@@H]2SC(C)(C)[C@@H]3C(=O)O)c2ccccc2)C(=O)C1=O [PIPERACILLIN]
MIC [1]: > 256 µg/mL
MIC [2]: 0.5 µg/mL (≈ 0.966 µM)
MIC [4]: 1 µg/mL (≈ 1.93 µM)
MIC [5]: > 256 µg/mL
MIC [6]: > 256 µg/mL

COLISTIN
MIC [1]: 0.75 µg/mL
MIC [2]: 0.38 µg/mL
MIC [3]: 0.38 µg/mL
MIC [4]: 0.25 µg/mL
MIC [5]: 0.25 µg/mL
MIC [6]: 0.25 µg/mL

Metallo-beta-lactamase VIM-2 (Klebsiella pneumoniae) (from UniProt Q3Y6Q3)
Km [9]: 44 µM
kcat [9]: 57 s⁻¹
Km [10]: 98 µM
kcat [10]: 89 s⁻¹
Km [11]: 49 µM
kcat [11]: 56 s⁻¹
Km [12]: 72 µM
kcat [12]: 33 s⁻¹
Km [13]: 32 µM
Km [14]: 24 µM
kcat [14]: 3 s⁻¹
kcat/Km [15]: 1.28e+06 M⁻¹ s⁻¹
kcat/Km [16]: 900000 M⁻¹ s⁻¹
kcat/Km [17]: 1.14e+06 M⁻¹ s⁻¹
kcat/Km [18]: 450000 M⁻¹ s⁻¹
kcat/Km [19]: 860000 M⁻¹ s⁻¹

B1: Metallo-beta-lactamase type 2 (Klebsiella pneumoniae), C7C422 (protein)
chain: MELPNIMHPVAKLSTALAAALMLSGCMPGEIRPTIGQQMETGDQRFGDLVFRQLAPNVWQHTSYLDMPGFGAVASNGLIVRDGGRVLVVDTAWTDDQTAQILNWIKQEINLPVALAVVTHAHQDKMGGMDALHAAGIATYANALSNQLAPQEGMVAAQHSLTFAANGWVEPATAPNFGPLKVFYPGPGHTSDNITVGIDGTDIAFGGCLIKDSKAKSLGNLGDADTEHYAASARAFGAAFPKASMIVMSHSAPDSRAAITHTARMADKLR
Km [20]: 10 µM
kcat [20]: 4 s⁻¹
Km [21]: 181 µM
kcat [21]: 5 s⁻¹
Km [22]: 16 µM
kcat [22]: 11 s⁻¹
Km [23]: 22 µM
kcat [23]: 15 s⁻¹
kcat [24]: 14 s⁻¹
Km [25]: 10 µM
kcat [25]: 6 s⁻¹
Km [26]: 77 µM
kcat [26]: 13 s⁻¹
kcat [27]: 1 s⁻¹
Km [28]: 94 µM
kcat [28]: 20 s⁻¹
kcat/Km [29]: 400000 M⁻¹ s⁻¹
kcat/Km [30]: 30000 M⁻¹ s⁻¹
kcat/Km [31]: 680000 M⁻¹ s⁻¹
kcat/Km [32]: 660000 M⁻¹ s⁻¹
kcat/Km [33]: 1.17e+06 M⁻¹ s⁻¹
kcat/Km [34]: 580000 M⁻¹ s⁻¹
kcat/Km [35]: 170000 M⁻¹ s⁻¹
kcat/Km [36]: 20000 M⁻¹ s⁻¹
kcat/Km [37]: 210000 M⁻¹ s⁻¹
